# Bioassay records as filed in PubChem.
# FGF22 binding: FGF22 (human) thermal shift binding. 340,000 compounds, 1.5% hits. recombinant FGF22 thermal shift, SYPRO orange fluorescence; percent of sucrose octasulfate shift, DMSO zero. activity (Tm shift, normalised), % at 9.99 µM. AID 651658. Q9HCT0;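 active = mean Tm shift, scaled 0 neutral to 100 positive control, at about 1.3% or above, every replicate too, limit read from the data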
# Target sequence (Q9HCT0 whole entry, looked up): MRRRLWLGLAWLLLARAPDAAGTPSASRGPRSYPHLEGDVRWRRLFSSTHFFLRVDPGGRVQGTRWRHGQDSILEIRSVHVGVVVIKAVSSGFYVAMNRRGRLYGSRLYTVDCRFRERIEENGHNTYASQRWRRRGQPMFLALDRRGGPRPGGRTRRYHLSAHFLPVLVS
# FN deposition inh: fibronectin deposition inhibition; AH1F fibroblasts, Alexa488-fibronectin deposition fluorescence, overnight; inhibition, % at 12.6 µM; 350,000 compounds, 0.086% hits;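 active = mean inhibition across replicates of 30% or more, regardless of how many single replicates reach that level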;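 also: positive control wells lacked labelled fibronectin entirely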
#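 Test system: AH1F fibroblast monolayer depositing Alexa488-labelled fibronectin into matrix. Input: 10000 cells per well. Technique: fluorescence, ex 485 nm, em 525 nm. Buffer or medium: DMEM plus 2% serum, read in PBS. Timing: 1 h cell adhesion before compound, then overnight fibronectin incubation. Compound: single dose, pinned. Read-out basis: inhibition from reduced deposited-fibronectin fluorescence.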
# XiGFP reactiv: reactivates the inactive X chromosome in mouse fibroblasts; XiGFP mouse fibroblasts, % GFP-positive cells imaging, 3 d; cells co-treated with 5-aza-dC sensitizer; scaled so ellipticine positive control = 100%; activation, % at 7.58 µM; 360,000 compounds, 0.055% hits; AID 743238;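 active = mean normalized replicate activation at least 10% and every replicate at or above 10%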;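 also: 0% = median of on-plate neutral control wells and 100% = ellipticine 6 µM median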
#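 System: XiGFP fibroblasts, SV40-immortalized. Medium: DMEM plus 5-aza-dC sensitizer. Doses: single point. Timing: 3 d treatment, 15 min room-temperature fixation. Control set: ellipticine 6 µM.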
# SIRT5 block: blocks human SIRT5 desuccinylation of peptide | 330,000 compounds, 1.1% hits | Q9NXA8 | inhibition, % at 15 µM | Purified SirT5, succinyl-peptide AMC, trypsin-coupled fluorescence; in the data active = inhibition above about 15%
# Target sequence (Q9NXA8 whole entry, looked up): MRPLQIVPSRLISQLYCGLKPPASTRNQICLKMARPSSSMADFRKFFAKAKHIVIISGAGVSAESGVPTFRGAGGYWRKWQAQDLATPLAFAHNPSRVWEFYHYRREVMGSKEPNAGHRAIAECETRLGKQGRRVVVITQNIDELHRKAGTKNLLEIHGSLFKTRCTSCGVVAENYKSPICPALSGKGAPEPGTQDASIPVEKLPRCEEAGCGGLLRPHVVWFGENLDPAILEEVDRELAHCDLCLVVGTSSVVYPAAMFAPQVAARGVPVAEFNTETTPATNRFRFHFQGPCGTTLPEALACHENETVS
# ARNT TACC3 PPI: disrupts binding between human ARNT and TACC3; Q9Y6A5; 390,000 compounds, 0.66% hits; AlphaScreen His-ARNT PAS-B/GST-TACC3 binding, luminescence; TACC3 fragment carries E629A point mutation; inhibition, % at 9.99 µM;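 active = mean inhibition of replicates at least 50% and at least half of replicates each reaching 50%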;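 also: 0% = complete ARNT plus TACC3 wells and 100% = ARNT alone without TACC3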
# DENV2 CPE rescue: DENV2-induced cell death inhibition | DENV2-infected cells, cytopathic effect rescue, plate reader | CPE inhibition, % at 9.99 µM | 350,000 compounds, 1.7% hits | AID 651640; in the data active = CPE inhibition above about 20%, passing the limit was not always enough; tested in BHK-21 cells;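 also: 0% = median of neutral control wells and 100% = median of positive control wells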
# * marks the source's active call; other numbers are inactive results; ? = inconclusive; . = not tested or not shown; ! = not confirmed by another sample. Sampled rows, rich in hits. Any-hit rate of the full collection: about 3.8%.
SMILES,FGF22 binding,FN deposition inh,XiGFP reactiv,SIRT5 block,ARNT TACC3 PPI,DENV2 CPE rescue
CCCNC(=O)N1CC2(C1)CN(Cc1ccccn1)[C@@H](CO)c1c2c2ccc(OC)cc2n1C,-0.1,.,0.2,0.3,.,8.7
O=C(NC(=S)Nc1ccc(O)cc1)c1ccccc1Cl,41.9,0.1,0.1,2.6,7.3,-3.0
CCCCn1c(N)c(N(CCC(C)C)C(=O)C2CC(=O)N(c3ccccc3OCC)C2)c(=O)[nH]c1=O (centres undefined),-0.1,-3.7,-0.1,-0.2,-3.8,66.1*
Cc1ccc(CNS(=O)(=O)CCNC(=O)c2ccc3c(c2)OCO3)cc1,0.0,2.8,-0.1,-2.5,11.8,3.8
O=C(N/N=C/c1sc2ccccc2c1O)c1ccccc1,.,.,.,.,61.2*,.
Cc1cccc(-c2ccc([C@@H]3[C@@H](CO)N4C(=O)CN(C(=O)c5cnccn5)C[C@H]34)cc2)c1,.,.,0.7,.,.,.
O=C(c1cccc(F)c1)N1CC[C@H]2[C@H](CO)Nc3ccc(C#Cc4cccc(F)c4)cc3[C@H]21,.,16.0,-0.1,14.0,.,3.3
O=C(NC(=S)Nc1ccc(CN2CCCCC2)cc1)c1ccco1,43.4*,-17.8,0.0,1.0,-3.7,-5.9
Cc1noc(C)c1NC(=O)N(C)C[C@@H]1OCCCC[C@H](C)Oc2ccc(NS(=O)(=O)c3cccs3)cc2C(=O)N([C@@H](C)CO)C[C@H]1C,-1.0,.,-1.1,-2.1,-1.3,22.5*
N#Cc1cc(Cl)c(N2CCOCC2)cc1C#N,.,.,.,.,-2.3,.
C[C@H]1CN([C@@H](C)CO)S(=O)(=O)c2ccc(C#CC3CCCC3)cc2O[C@@H]1CN(C)C(=O)Nc1cc(F)ccc1F,0.2,.,0.4,19.7*,16.4,17.4
COc1ccc(S(=O)(=O)Nc2ccc3c(c2)C(=O)N([C@@H](C)CO)C[C@@H](C)[C@@H](CN(C)C(=O)Nc2ccc(F)cc2)OCCCC[C@@H](C)O3)cc1,-0.3,.,0.0,17.8*,-13.2,-5.9
Cc1nc(C(F)(F)F)c(C(=O)N/N=C(\N)c2ccccn2)s1,0.3,2.1,0.0,2.6,62.3*,-1.2
CC1C/C(=N/Nc2nc3ccccc3[nH]2)CC(C)(C)C1 (centres undefined),43.4*,-5.3,0.4,-2.2,.,-2.3
O=C(Cc1ccccn1)NCC[C@@H]1CC[C@@H](NS(=O)(=O)c2ccc(F)cc2)[C@H](CO)O1,-0.1,.,1.0,-2.0,17.1,-6.3
Cc1noc(NS(=O)(=O)c2ccc(NC(=O)c3cnc4scc(C)n4c3=O)cc2)c1C,-0.3,-2.0,0.1,15.5*,6.2,-2.3
C=CCc1cccc(/C=N/NC(=O)C[n+]2ccccc2)c1O,-0.2,9.0,0.0,5.5,80.2*,2.2
CC=Cc1ccc2n(c1=O)C[C@@H]1[C@@H](CO)[C@H](C(=O)NCc3ccc(F)cc3)N(Cc3cncnc3)[C@H]21 (mixture of isomers),0.1,.,0.9,-6.8,3.6,-1.3
CCN(CC)C(=O)C1=C(C)N(CCCN2CCCC2=O)C(=O)C(CC(=O)NCC2CCCCC2)C1 (centres undefined),-0.1,9.2,-0.1,-9.4,.,74.4*
COc1ccc(NC(=O)N(C)C[C@H]2Oc3c(NS(=O)(=O)c4ccc(F)cc4)cccc3C(=O)N([C@@H](C)CO)C[C@H]2C)cc1,0.2,.,-1.1,.,2.6,?
COc1ccc(/C=N/Nc2cc(N(C)C)nc(N(C)C)n2)cc1,0.0,13.5,-0.1,2.0,15.4,-4.1
COCC(=O)Nc1ccc2c(c1)[C@H]1C[C@H](CC(=O)NCc3ccccc3)O[C@@H](CO)[C@H]1O2,0.0,-6.2,0.2,3.0,-3.2,21.0*
CO[C@@H]1CN(C)C(=O)c2ccc(NC(=O)c3ccccc3)cc2OC[C@@H](C)NC[C@H]1C,0.0,8.8,0.1,.,-0.7,4.2
C[C@@H]1CN([C@@H](C)CO)C(=O)c2cc(NS(=O)(=O)c3cccs3)ccc2O[C@@H](C)CCCCO[C@@H]1CN(C)C,0.0,-7.3,0.4,1.7,-5.4,20.4*
CC1=CC(C)(C)NC(=S)N1c1cccc2cc(S(=O)(=O)O)ccc12,0.0,7.6,0.2,19.7*,6.0,-1.2
SMILES,FGF22 binding,FN deposition inh,XiGFP reactiv,SIRT5 block,ARNT TACC3 PPI,DENV2 CPE rescue
CCc1cc(CNC(=O)CC2C(=O)NCCN2Cc2c(F)cccc2Cl)on1 (centres undefined),0.4,.,0.0,1.2,-6.4,-6.1
CC1CCCC(C)N1C(=O)COC(=O)c1cc([N+](=O)[O-])ccc1N1CCOCC1 (centres undefined),0.1,5.0,0.2,1.3,-3.5,?
O=C1c2ccccc2C(c2nnnn2Cc2ccccc2)N1Cc1ccc(F)cc1 (centres undefined),0.3,-8.5,-0.1,-1.9,.,-5.8
Cc1noc(C)c1NC(=O)N[C@H]1CC[C@H](CCNC(=O)C2CC2)O[C@H]1CO,-0.2,-11.9,-0.9,17.9*,-8.5,6.4
CC(C)N(C(=O)COC(=O)[C@H](C)NC(N)=O)c1ccccc1,43.3*,.,0.2,0.7,6.6,3.7
CCC1CCCCN1S(=O)(=O)c1ccc(NC(=O)c2cccs2)cc1 (centres undefined),.,.,.,.,0.0,.
CN1c2ccc(-c3ccccc3F)cc2[C@@H]2[C@@H](CCN2S(=O)(=O)c2ccc(F)cc2)[C@@H]1CO,.,4.5,0.4,6.1,-0.6,52.6*
O=C(NCC1CCCCC1)[C@@H]1[C@@H](CO)[C@@H]2Cn3c(cccc3=O)[C@H]1N2CCc1ccccc1,0.0,.,0.3,3.4,1.0,110.0*
CC(C)c1csc(CN2CCC(C(=O)Nc3cccc(-c4ccco4)c3)CC2)n1,44.4*,-6.7,0.2,.,.,1.9
O=[N+]([O-])c1cccc(S(=O)(=O)N2CCN(S(=O)(=O)N3CCOCC3)CC2)c1,-0.3,-4.5,-0.1,16.1*,-2.5,-0.5
CC(C)NC(=O)N(C)C[C@H]1OCCCC[C@@H](C)Oc2ccc(NS(=O)(=O)c3cccs3)cc2C(=O)N([C@H](C)CO)C[C@@H]1C,-0.1,-15.9,0.6,-1.7,-7.7,-7.1
CO[C@@H]1CN(C)C(=O)c2ccc(NS(=O)(=O)c3ccccc3C)cc2OC[C@H](C)NC[C@@H]1C,-0.1,-13.9,-0.3,1.5,-0.3,-0.7
COc1ccc([Si](C)(C)[C@@H]2[C@@H](CC(=O)N3Cc4ccccc4C[C@H]3CO)O[C@]3(C(=O)N(C)c4c(Br)cc(C)cc43)[C@H]2C)cc1,.,.,.,9.3,15.3,21.3*
CCCn1nc(C(=O)N2CCN(c3ccccn3)CC2)c2ccccc2c1=O,44.1*,0.2,0.2,.,.,-0.6
C[C@@H]1CN([C@@H](C)CO)S(=O)(=O)c2ccc(/C=C/c3ccccc3)cc2O[C@@H]1CN(C)C(=O)NC1CCCC1,0.0,9.1,-0.5,20.2*,13.4,7.8
